molecular target: T1, Aminopeptidase N (Sus scrofa, UniProt P15145); assay: Inhibition of porcine kidney microsomal APN after 10 mins at room temperature by spectrophotometry; conditions: not given
T1 sequence (P15145 whole entry): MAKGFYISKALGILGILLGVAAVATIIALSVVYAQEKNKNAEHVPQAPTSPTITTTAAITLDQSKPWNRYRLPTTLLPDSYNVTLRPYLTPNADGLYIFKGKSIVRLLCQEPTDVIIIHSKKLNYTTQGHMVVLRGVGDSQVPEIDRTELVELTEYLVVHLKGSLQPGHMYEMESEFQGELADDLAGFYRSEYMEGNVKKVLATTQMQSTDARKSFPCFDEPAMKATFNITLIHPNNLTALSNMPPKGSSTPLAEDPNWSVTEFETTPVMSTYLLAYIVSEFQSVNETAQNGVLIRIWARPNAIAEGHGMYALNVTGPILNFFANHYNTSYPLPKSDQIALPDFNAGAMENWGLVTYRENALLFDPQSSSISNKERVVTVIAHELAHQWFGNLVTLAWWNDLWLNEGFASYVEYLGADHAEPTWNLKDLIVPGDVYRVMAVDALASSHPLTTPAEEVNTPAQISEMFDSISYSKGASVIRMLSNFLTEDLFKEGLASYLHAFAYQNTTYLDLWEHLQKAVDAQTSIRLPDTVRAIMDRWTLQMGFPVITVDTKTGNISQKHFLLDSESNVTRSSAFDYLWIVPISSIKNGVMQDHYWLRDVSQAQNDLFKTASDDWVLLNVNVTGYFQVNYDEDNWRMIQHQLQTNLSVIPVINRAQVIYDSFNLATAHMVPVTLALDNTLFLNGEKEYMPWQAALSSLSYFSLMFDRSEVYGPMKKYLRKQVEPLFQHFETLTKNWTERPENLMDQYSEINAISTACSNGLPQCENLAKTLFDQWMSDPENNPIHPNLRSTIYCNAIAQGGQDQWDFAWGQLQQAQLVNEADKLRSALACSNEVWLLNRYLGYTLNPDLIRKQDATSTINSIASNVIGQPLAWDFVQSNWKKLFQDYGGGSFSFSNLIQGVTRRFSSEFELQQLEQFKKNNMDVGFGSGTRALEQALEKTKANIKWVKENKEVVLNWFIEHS
Summary of the method: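 Porcine kidney microsomal aminopeptidase (lyophilized, 15–25 units/mg protein), 6 µg/mL final, preincubated with inhibitor 10 min at room temperature. Substrate L-Leu-p-nitroanilide, 50 mM PBS pH 7.2, 37 °C. Inhibitor solutions in assay buffer adjusted to pH 7.5. IC50 as mean ± SD of three independent assays.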

Structure (SMILES) | IC50 [µM]
CC[C@@H](C)[C@H](NC(=O)N[C@@H](CCCCNC(=O)OCc1ccccc1)C(=O)OC)C(=O)OC | > 50
O=C(NCCc1ccccc1)N[C@@H](CCCCNC(=O)OCc1ccccc1)C(=O)NO | > 50
C[C@H](NC(=O)N[C@@H](CCCCNC(=O)OCc1ccccc1)C(=O)O)C(=O)O | > 50
CC[C@@H](C)[C@H](NC(=O)N[C@@H](CCCCNC(=O)OCc1ccccc1)C(=O)O)C(=O)O | > 50
CC[C@@H](C)[C@H](NC(=O)N[C@@H](CCCCNC(=O)OCc1ccccc1)C(=O)NO)C(=O)NO | > 50
CC(C)C[C@H](NC(=O)N[C@@H](CCCCNC(=O)OCc1ccccc1)C(=O)O)C(=O)O | > 50
COC(=O)[C@H](CCCCNC(=O)OCc1ccccc1)NC(=O)N[C@@H](CCSC)C(=O)OC | > 50
COC(=O)[C@H](CCCCNC(=O)OCc1ccccc1)NC(=O)N[C@@H](CC(C)C)C(=O)OC | > 50
COC(=O)[C@H](CCCCNC(=O)OCc1ccccc1)NC(=O)NCc1ccccc1 | > 50
COC(=O)[C@H](C)NC(=O)N[C@@H](CCCCNC(=O)OCc1ccccc1)C(=O)OC | > 50

Further lines, results first:

IC50 [µM] | Structure (SMILES)
> 50 | CSCC[C@H](NC(=O)N[C@@H](CCCCNC(=O)OCc1ccccc1)C(=O)O)C(=O)O
16.4 | O=C(NCc1ccccc1)N[C@@H](CCCCNC(=O)OCc1ccccc1)C(=O)NO
> 50 | COC(=O)[C@H](CCCCNC(=O)OCc1ccccc1)NC(=O)N[C@H](C(=O)OC)C(C)C
> 50 | CC(C)(C)NC(=O)N[C@@H](CCCCNC(=O)OCc1ccccc1)C(=O)NO
> 50 | CC(C)[C@H](NC(=O)N[C@@H](CCCCNC(=O)OCc1ccccc1)C(=O)O)C(=O)O
> 50 | COC(=O)CNC(=O)N[C@@H](CCCCNC(=O)OCc1ccccc1)C(=O)OC
> 50 | COC(=O)[C@H](CCCCNC(=O)OCc1ccccc1)NC(=O)NCCc1ccccc1
19.9 | C[C@H](NC(=O)N[C@@H](CCCCNC(=O)OCc1ccccc1)C(=O)NO)C(=O)NO
> 50 | COC(=O)[C@H](CCCCNC(=O)OCc1ccccc1)NC(=O)NC(C)(C)C
> 50 | O=C(O)CNC(=O)N[C@@H](CCCCNC(=O)OCc1ccccc1)C(=O)O
> 50 | O=C(N[C@@H](CCCCNC(=O)OCc1ccccc1)C(=O)O)N[C@@H](Cc1ccccc1)C(=O)O
20.4 | O=C(CNC(=O)N[C@@H](CCCCNC(=O)OCc1ccccc1)C(=O)NO)NO
> 50 | COC(=O)[C@H](CCCCNC(=O)OCc1ccccc1)NC(=O)N[C@@H](Cc1ccccc1)C(=O)OC
4.51 | CC(C)C[C@H](NC(=O)N[C@@H](CCCCNC(=O)OCc1ccccc1)C(=O)NO)C(=O)NO
14.5 | O=C(N[C@@H](CCCCNC(=O)OCc1ccccc1)C(=O)NO)N[C@@H](Cc1ccccc1)C(=O)NO
14.4 | CSCC[C@H](NC(=O)N[C@@H](CCCCNC(=O)OCc1ccccc1)C(=O)NO)C(=O)NO

system: not listed separately; assay: Antiproliferative activity against human ES2 cells after 48 hrs by MTT assay; format: functional, cell-based; conditions: ES-2, 48 h
Summary of the method: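 ES-2 human cells seeded at 5000 per well, adhered 10 h, then exposed to 2500, 500, 100, 20 and 4 µg/mL compound for 48 h. MTT 0.5% solution added, 4 h further incubation, formazan dissolved in DMSO, absorbance at 570 nm. Three independent experiments, mean with SE.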

Structure (SMILES) | IC50 [µM]
C[C@H](NC(=O)N[C@@H](CCCCNC(=O)OCc1ccccc1)C(=O)NO)C(=O)NO | 415
CC(C)C[C@H](NC(=O)N[C@@H](CCCCNC(=O)OCc1ccccc1)C(=O)NO)C(=O)NO | 291
O=C(N[C@@H](CCCCNC(=O)OCc1ccccc1)C(=O)NO)N[C@@H](Cc1ccccc1)C(=O)NO | 395
CC(C)C[C@H](NC(=O)[C@@H](O)[C@H](N)Cc1ccccc1)C(=O)O [UBENIMEX] | 332
CSCC[C@H](NC(=O)N[C@@H](CCCCNC(=O)OCc1ccccc1)C(=O)NO)C(=O)NO | 356

From ChEMBL document CHEMBL1641492, “Design, synthesis and biological evaluation of novel L-lysine ureido derivatives as aminopeptidase N inhibitors” (Bioorg Med Chem, 2011)
